Results as given in ChEMBL document CHEMBL3352198, “Design, synthesis, biological evaluation of substituted benzofurans as DNA gyraseB inhibitors of Mycobacterium tuberculosis” (Bioorg Med Chem, 2014).
Converted amounts (≈) assume the structure as drawn. The source made the active and inactive calls. The rule behind the calls is not given here.

Tests used:
[1] = system: Mycobacterium tuberculosis; assay: Antibacterial activity against Mycobacterium tuberculosis H37Rv after 7 days by microplate alamar blue assay method; type: functional; conditions: 168 h
Method in brief: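 Mtb H37Rv inoculum taken from fresh LJ medium, resuspended in 7H9-S (7H9, 0.1% casitone, 0.5% glycerol, OADC), adjusted to McFarland No. 1 and diluted 1:20. Two-fold serial drug dilutions in 7H9-S, with growth and sterile controls. Incubated 7 days at 37 °C, alamar blue added, reincubated overnight. MIC taken as lowest concentration preventing the blue-to-pink colour change.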

[2] = target: DNA gyrase subunit B (Staphylococcus aureus) (UniProt P0A0K8); assay: Inhibition of Staphylococcus aureus GyrB at 50 uM
DNA gyrase subunit B (Staphylococcus aureus), sequence (P0A0K8 2-644 limits assumed): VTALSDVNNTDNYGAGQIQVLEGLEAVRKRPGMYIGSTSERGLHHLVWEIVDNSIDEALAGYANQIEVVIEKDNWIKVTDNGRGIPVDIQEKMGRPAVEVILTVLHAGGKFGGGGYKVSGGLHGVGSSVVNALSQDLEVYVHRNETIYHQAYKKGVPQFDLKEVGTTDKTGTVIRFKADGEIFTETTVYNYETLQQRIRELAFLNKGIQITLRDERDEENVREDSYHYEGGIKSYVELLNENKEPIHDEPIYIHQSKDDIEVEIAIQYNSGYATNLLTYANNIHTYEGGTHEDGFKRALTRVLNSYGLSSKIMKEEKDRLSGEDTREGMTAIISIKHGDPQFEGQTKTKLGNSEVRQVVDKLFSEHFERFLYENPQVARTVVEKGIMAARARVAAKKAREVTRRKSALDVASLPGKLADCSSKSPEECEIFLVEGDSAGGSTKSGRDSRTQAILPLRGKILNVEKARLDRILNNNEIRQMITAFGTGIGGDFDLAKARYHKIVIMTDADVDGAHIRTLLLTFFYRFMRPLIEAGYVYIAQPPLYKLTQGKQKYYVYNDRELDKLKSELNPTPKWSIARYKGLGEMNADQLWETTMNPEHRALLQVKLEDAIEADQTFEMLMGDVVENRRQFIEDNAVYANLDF

[3] = target: DNA gyrase subunit A/DNA gyrase subunit B (Mycobacterium tuberculosis (strain ATCC 25618 / H37Rv), UniProt P9WG45+P9WG47); assay: Inhibition of Mycobacterium tuberculosis DNA gyrase supercoiling activity using relaxed pBR322 substrate incubated for 30 mins by ethidium bromide staining method
DNA gyrase subunit A/DNA gyrase subunit B, sequence (P9WG45 whole entry): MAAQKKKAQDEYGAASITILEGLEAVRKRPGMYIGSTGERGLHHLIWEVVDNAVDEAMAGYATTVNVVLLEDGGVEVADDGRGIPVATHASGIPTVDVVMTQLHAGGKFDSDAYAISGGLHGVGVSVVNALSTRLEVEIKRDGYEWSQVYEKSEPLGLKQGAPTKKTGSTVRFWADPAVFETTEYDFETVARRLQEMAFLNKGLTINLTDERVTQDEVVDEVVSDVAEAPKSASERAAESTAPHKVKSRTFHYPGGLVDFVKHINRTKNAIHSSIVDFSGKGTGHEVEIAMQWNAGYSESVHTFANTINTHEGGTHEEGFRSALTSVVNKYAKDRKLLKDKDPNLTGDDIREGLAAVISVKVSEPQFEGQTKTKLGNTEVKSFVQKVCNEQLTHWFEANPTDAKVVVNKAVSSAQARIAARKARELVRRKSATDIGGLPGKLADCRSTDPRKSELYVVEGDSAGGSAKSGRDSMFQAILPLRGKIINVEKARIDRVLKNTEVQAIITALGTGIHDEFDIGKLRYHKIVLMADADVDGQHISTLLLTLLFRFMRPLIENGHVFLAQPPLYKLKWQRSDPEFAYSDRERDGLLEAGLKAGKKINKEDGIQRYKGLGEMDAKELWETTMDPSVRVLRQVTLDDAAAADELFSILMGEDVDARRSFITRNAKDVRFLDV
DNA gyrase subunit A/DNA gyrase subunit B, sequence (P9WG47 whole entry): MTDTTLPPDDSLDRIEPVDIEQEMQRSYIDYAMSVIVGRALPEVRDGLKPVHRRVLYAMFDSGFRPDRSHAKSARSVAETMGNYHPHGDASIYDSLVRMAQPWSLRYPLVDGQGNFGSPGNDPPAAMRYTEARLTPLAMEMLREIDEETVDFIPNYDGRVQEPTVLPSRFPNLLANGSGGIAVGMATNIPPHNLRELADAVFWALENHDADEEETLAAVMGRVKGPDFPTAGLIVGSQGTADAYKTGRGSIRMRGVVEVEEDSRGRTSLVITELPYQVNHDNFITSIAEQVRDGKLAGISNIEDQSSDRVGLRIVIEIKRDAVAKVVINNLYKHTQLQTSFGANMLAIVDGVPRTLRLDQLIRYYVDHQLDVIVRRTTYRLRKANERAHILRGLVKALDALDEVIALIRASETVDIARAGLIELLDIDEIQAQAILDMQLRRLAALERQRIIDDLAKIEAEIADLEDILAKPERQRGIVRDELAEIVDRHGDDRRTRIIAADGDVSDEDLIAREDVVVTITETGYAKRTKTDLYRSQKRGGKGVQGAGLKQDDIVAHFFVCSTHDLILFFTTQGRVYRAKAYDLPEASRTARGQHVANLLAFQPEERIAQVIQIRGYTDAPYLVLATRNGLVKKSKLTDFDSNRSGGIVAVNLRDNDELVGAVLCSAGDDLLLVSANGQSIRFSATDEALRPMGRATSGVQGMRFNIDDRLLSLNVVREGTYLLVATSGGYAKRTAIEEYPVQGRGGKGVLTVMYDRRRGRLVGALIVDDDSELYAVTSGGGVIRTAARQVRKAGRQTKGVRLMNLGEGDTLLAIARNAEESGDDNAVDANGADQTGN

[4] = target: DNA gyrase subunit B (Mycobacterium smegmatis) (UniProt P0C559); conditions: Mycolicibacterium smegmatis
DNA gyrase subunit B (Mycobacterium smegmatis), sequence (P0C559 2-675 limits assumed): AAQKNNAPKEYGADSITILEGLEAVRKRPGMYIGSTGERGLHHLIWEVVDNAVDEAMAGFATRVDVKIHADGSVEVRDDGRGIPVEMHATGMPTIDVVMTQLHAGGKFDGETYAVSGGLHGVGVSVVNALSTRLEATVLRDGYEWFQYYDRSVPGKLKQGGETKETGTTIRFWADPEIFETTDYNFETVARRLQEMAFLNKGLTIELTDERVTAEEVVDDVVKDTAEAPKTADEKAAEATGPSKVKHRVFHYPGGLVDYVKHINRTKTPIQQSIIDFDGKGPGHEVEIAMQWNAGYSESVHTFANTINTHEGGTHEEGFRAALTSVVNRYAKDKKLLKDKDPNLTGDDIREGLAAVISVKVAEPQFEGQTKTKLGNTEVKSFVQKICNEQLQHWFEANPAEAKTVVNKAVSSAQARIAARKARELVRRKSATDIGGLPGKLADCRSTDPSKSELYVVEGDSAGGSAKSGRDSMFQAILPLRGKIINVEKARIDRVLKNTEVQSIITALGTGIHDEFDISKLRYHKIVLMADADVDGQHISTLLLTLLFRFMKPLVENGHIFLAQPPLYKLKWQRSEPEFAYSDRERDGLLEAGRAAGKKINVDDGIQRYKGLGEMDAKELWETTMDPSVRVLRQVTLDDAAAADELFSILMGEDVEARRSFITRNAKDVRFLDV

DNA gyrase subunit B = DNA gyrase subunit B (Mycobacterium smegmatis, UniProt P0C559); assay: Inhibition of 6-His-tagged Mycobacterium smegmatis GyrB expressed in Escherichia coli BL21 (DE3) pLysS cells incubated for 100 mins in presence of ATP by malachite green dye based ATP assay; set-up: species or system Mycolicibacterium smegmatis
DNA gyrase subunit B, sequence (P0C559 whole entry): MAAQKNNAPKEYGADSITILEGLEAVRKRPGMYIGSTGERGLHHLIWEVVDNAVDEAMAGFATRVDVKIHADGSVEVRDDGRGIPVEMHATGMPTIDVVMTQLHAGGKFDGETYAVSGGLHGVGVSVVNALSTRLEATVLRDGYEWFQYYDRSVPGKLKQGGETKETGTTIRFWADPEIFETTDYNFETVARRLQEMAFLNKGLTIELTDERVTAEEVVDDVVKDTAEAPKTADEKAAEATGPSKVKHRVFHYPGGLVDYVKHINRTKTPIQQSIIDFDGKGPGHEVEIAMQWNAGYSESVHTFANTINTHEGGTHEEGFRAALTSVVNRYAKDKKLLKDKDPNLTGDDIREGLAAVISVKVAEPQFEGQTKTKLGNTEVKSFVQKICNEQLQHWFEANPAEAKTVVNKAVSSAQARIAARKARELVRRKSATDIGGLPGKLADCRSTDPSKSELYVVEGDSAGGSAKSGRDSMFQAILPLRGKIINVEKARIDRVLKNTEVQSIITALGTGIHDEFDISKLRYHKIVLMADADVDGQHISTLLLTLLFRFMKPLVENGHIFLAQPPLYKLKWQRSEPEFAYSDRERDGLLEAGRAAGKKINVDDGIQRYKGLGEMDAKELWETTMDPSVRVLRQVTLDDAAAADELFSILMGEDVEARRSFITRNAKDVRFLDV

[5] = Cytotoxicity against mouse RAW264.7 cells assessed as inhibition of cell viability at 100 uM after 48 hrs by MTT assay; type: cell-based; conditions: read-out: INH
Method in brief: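 RAW 264.7 mouse macrophages, 5 × 10^5 cells per well, exposed to compounds at 37 °C, 5% CO2 for 48 h. MTT added about 4 h before the end, then supernatant removed and DMSO added. Absorbance read at 560 nm against blank, triplicate wells per concentration, result expressed as % inhibition.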

[6] = target: DNA gyrase subunit B (Escherichia coli) (UniProt P0AES6); assay: Inhibition of Escherichia coli GyrB at 50 uM

CCOC(=O)c1cc2cc(N3CCN(C(=O)C4CCN(C(=O)OC(C)(C)C)CC4)CC3)ccc2o1
MIC [1]: 9.18 µM (≈ 4.46 µg/mL) | inhibition [2]: inactive | IC50 [3]: 0.81 µM | ΔTm [4]: 2.7 °C | IC50 (DNA gyrase subunit B): 3.2 µM | cytotoxicity at 48 h, 100 µM [5]: 3.21% | inhibition [6]: inactive

CCOC(=O)c1cc2cc(N3CCN(C(=O)Cc4ccc(F)cc4)CC3)ccc2o1
MIC [1]: 40.2 µM (≈ 16.5 µg/mL) | IC50 [3]: 26.9 µM | IC50 (DNA gyrase subunit B): 38.4 µM | cytotoxicity at 48 h, 100 µM [5]: 30.4%

NNC(=O)c1ccncc1 [ISONIAZID]
MIC [1]: 0.66 µM (≈ 0.0905 µg/mL)

CCOC(=O)c1cc2cc(N3CCN(C(=O)c4cccc(OC)c4)CC3)ccc2o1
MIC [1]: 9.67 µM (≈ 3.95 µg/mL) | IC50 [3]: 2.52 µM | IC50 (DNA gyrase subunit B): 5.01 µM | cytotoxicity at 48 h, 100 µM [5]: 15.3%

CCOC(=O)c1cc2cc(N3CCN(C(=O)c4c(Cl)cccc4Cl)CC3)ccc2o1
MIC [1]: 10 µM (≈ 4.49 µg/mL) | IC50 [3]: 3.1 µM | IC50 (DNA gyrase subunit B): 10.7 µM | cytotoxicity at 48 h, 100 µM [5]: 6.98%

CCOC(=O)c1cc2cc(N3CCN(C(=O)c4nccnc4Cl)CC3)ccc2o1
MIC [1]: 13.9 µM (≈ 5.77 µg/mL) | IC50 [3]: 3.12 µM | IC50 (DNA gyrase subunit B): 12.7 µM | cytotoxicity at 48 h, 100 µM [5]: 30.1%

CCOC(=O)c1cc2cc(N3CCN(C(=O)Cc4ccccc4)CC3)ccc2o1
MIC [1]: 12.3 µM (≈ 4.84 µg/mL) | IC50 [3]: 6.81 µM | IC50 (DNA gyrase subunit B): 9.2 µM | cytotoxicity at 48 h, 100 µM [5]: 15.1%

CCOC(=O)c1cc2cc(N3CCN(C(=O)c4ccc(C(F)(F)F)cc4)CC3)ccc2o1
MIC [1]: 54 µM (≈ 24.1 µg/mL) | IC50 [3]: 45.1 µM | IC50 (DNA gyrase subunit B): 52.1 µM | cytotoxicity at 48 h, 100 µM [5]: 3.5%

CCOC(=O)c1cc2cc(N3CCN(C(=O)Cc4ccc(Cl)cc4)CC3)ccc2o1
MIC [1]: 20.2 µM (≈ 8.63 µg/mL) | IC50 [3]: 8.9 µM | IC50 (DNA gyrase subunit B): 14.5 µM | cytotoxicity at 48 h, 100 µM [5]: 29.2%

CC1COc2c(N3CCN(C)CC3)c(F)cc3c(=O)c(C(=O)O)cn1c23 (stereo unspecified) [OFLOXACIN]
MIC [1]: 2.16 µM (≈ 0.781 µg/mL)

CCOC(=O)c1cc2cc(N3CCN(C(=O)c4cccc5ccccc45)CC3)ccc2o1
MIC [1]: 13.2 µM (≈ 5.64 µg/mL) | IC50 [3]: 3.6 µM | IC50 (DNA gyrase subunit B): 9.08 µM | cytotoxicity at 48 h, 100 µM [5]: 3.64%

COc1c(N2C[C@@H]3CCCN[C@@H]3C2)c(F)cc2c(=O)c(C(=O)O)cn(C3CC3)c12 [MOXIFLOXACIN]
MIC [1]: 8.6 µM (≈ 3.45 µg/mL) | IC50 (DNA gyrase subunit B): > 50 µM

CCOC(=O)c1cc2cc(N3CCN(C(=O)CC(C)C)CC3)ccc2o1
MIC [1]: 32.1 µM (≈ 11.5 µg/mL) | IC50 [3]: 29.1 µM | IC50 (DNA gyrase subunit B): 41.1 µM | cytotoxicity at 48 h, 100 µM [5]: 8.71%

CCOC(=O)c1cc2cc(N3CCN(C(=O)c4cccnc4Cl)CC3)ccc2o1
MIC [1]: 11 µM (≈ 4.54 µg/mL) | IC50 [3]: 1.5 µM | IC50 (DNA gyrase subunit B): 7.94 µM | cytotoxicity at 48 h, 100 µM [5]: 7.55%

CCOC(=O)c1cc2cc(N3CCN(C(=O)C4Cc5ccccc5N4)CC3)ccc2o1 (stereo unspecified)
MIC [1]: 9.23 µM (≈ 3.87 µg/mL) | IC50 [3]: 0.84 µM | IC50 (DNA gyrase subunit B): 3.89 µM | cytotoxicity at 48 h, 100 µM [5]: 29.8%

CCOC(=O)c1cc2cc(N3CCN(C(=O)Cc4c(F)cc(F)cc4F)CC3)ccc2o1
MIC [1]: 17.1 µM (≈ 7.61 µg/mL) | IC50 [3]: 6.1 µM | IC50 (DNA gyrase subunit B): 12.4 µM | cytotoxicity at 48 h, 100 µM [5]: 14%

CCOC(=O)c1cc2cc(N3CCN(C(=O)c4ccc(C5CCOCC5)cc4)CC3)ccc2o1
MIC [1]: 9.8 µM (≈ 4.53 µg/mL) | IC50 [3]: 0.91 µM | IC50 (DNA gyrase subunit B): 6.7 µM | cytotoxicity at 48 h, 100 µM [5]: 6.75%

CC[C@@H](CO)NCCN[C@@H](CC)CO [ETHAMBUTOL]
MIC [1]: 9.84 µM (≈ 2.01 µg/mL)

CCOC(=O)c1cc2cc(N3CCN(C(=O)c4c(F)cccc4F)CC3)ccc2o1
MIC [1]: 11.6 µM (≈ 4.81 µg/mL) | IC50 [3]: 2.9 µM | IC50 (DNA gyrase subunit B): 6.21 µM | cytotoxicity at 48 h, 100 µM [5]: 7.54%

CCOC(=O)c1cc2cc(N3CCN(C(=O)Cc4ccc(OC)cc4)CC3)ccc2o1
MIC [1]: 18.2 µM (≈ 7.68 µg/mL) | IC50 [3]: 7.4 µM | IC50 (DNA gyrase subunit B): 10.2 µM | cytotoxicity at 48 h, 100 µM [5]: 7.39%

CCOC(=O)c1cc2cc(N3CCN(C(=O)CC4CCCCC4)CC3)ccc2o1
MIC [1]: 38.4 µM (≈ 15.3 µg/mL) | IC50 [3]: 25.2 µM | IC50 (DNA gyrase subunit B): 36.3 µM | cytotoxicity at 48 h, 100 µM [5]: 31.4%

CO[C@@H]1[C@@H](OC(N)=O)[C@@H](O)[C@H](Oc2ccc3c(O)c(NC(=O)c4ccc(O)c(CC=C(C)C)c4)c(=O)oc3c2C)OC1(C)C [NOVOBIOCIN]
MIC [1]: > 200 µM | cytotoxicity at 48 h, 100 µM [5]: 19.4%

CCOC(=O)c1cc2cc(N3CCN(C(=O)CCc4ccc(F)cc4)CC3)ccc2o1
MIC [1]: 9.57 µM (≈ 4.06 µg/mL) | IC50 [3]: 3.13 µM | IC50 (DNA gyrase subunit B): 6.14 µM | cytotoxicity at 48 h, 100 µM [5]: 14.7%

CCOC(=O)c1cc2cc(N3CCN(C(=O)c4ccccc4C(F)(F)F)CC3)ccc2o1
MIC [1]: 38.4 µM (≈ 17.2 µg/mL) | IC50 [3]: 26.3 µM | IC50 (DNA gyrase subunit B): 36.9 µM | cytotoxicity at 48 h, 100 µM [5]: 14%

CCOC(=O)c1cc2cc(N3CCN(C(=O)c4c(F)cc(OC)cc4F)CC3)ccc2o1
MIC [1]: 25.4 µM (≈ 11.3 µg/mL) | IC50 [3]: 9.8 µM | IC50 (DNA gyrase subunit B): 24.2 µM | cytotoxicity at 48 h, 100 µM [5]: 7.03%

CCOC(=O)c1cc2cc(N3CCN(C(=O)c4ccco4)CC3)ccc2o1
MIC [1]: 43.6 µM (≈ 16.1 µg/mL) | IC50 [3]: 24.4 µM | IC50 (DNA gyrase subunit B): 37.3 µM | cytotoxicity at 48 h, 100 µM [5]: 17%

CCOC(=O)c1cc2cc(N3CCN(C(=O)COc4ccccc4)CC3)ccc2o1
MIC [1]: 9.35 µM (≈ 3.82 µg/mL) | IC50 [3]: 1.14 µM | IC50 (DNA gyrase subunit B): 3.97 µM | cytotoxicity at 48 h, 100 µM [5]: 7.65%

CCOC(=O)c1cc2cc(N3CCN(C(=O)c4ncccc4C(F)(F)F)CC3)ccc2o1
MIC [1]: 26.7 µM (≈ 11.9 µg/mL) | IC50 [3]: 7.81 µM | IC50 (DNA gyrase subunit B): 23.4 µM | cytotoxicity at 48 h, 100 µM [5]: 14%

CCOC(=O)c1sc(-c2ccccc2)nc1N1CCC(NCc2ccc(F)cc2)CC1
MIC [1]: 28.4 µM (≈ 12.5 µg/mL)

CCOC(=O)c1cc2cc(N3CCN(C(=O)Cc4ccc(Br)cc4)CC3)ccc2o1
MIC [1]: 19.8 µM (≈ 9.33 µg/mL) | IC50 [3]: 5.2 µM | IC50 (DNA gyrase subunit B): 16.6 µM | cytotoxicity at 48 h, 100 µM [5]: 53%

CCOC(=O)c1cc2cc(N3CCN(C(=O)c4ccccc4OC(F)(F)F)CC3)ccc2o1
MIC [1]: 30.2 µM (≈ 14 µg/mL) | IC50 [3]: 15.6 µM | IC50 (DNA gyrase subunit B): 29.2 µM | cytotoxicity at 48 h, 100 µM [5]: 27%
